Assay results as given in ChEMBL document CHEMBL3045304, “Sesquiterpene lactones with potential use as natural herbicide models. 2. guaianolides” (2000).
The source made the active and inactive calls. The calls are words filed in the database; no cut-off is given here.

Experiments:
[1] = test system: Triticum aestivum; experiment: Stimulation of root length of Triticum aestivum cv. Cortex (wheat) at 0.1 mM or 1 mM after 5 days relative to untreated control; format: functional
Summary of the method: (§1)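 Wheat: 10 seeds per dish on filter paper with 5 mL test solution, 5 days in the dark at 25 °C, 10 replicates per concentration. Stock test solutions were 10^-3 or 10^-4 M in 10 mM MES, with lower levels made by dilution, all at pH 6.0. Parallel controls were run. Output is % difference from control.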

[2] = test system: Triticum aestivum; experiment: Inhibition of germination of Triticum aestivum cv. Cortex (wheat) at 0.1 mM or 1 mM after 5 days relative to untreated control; format: functional; summary of the method: as §1
[3] = test system: Solanum lycopersicum; experiment: Inhibition of root length of Solanum lycopersicum cv. Tres Cantos (tomato) at 0.1 mM or 1 mM after 5 days relative to untreated control; format: functional
Summary of the method: (§2)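 Lettuce and tomato seeds, 25 per dish on filter paper, received 5 mL test solution. Incubation was 5 days in the dark at 25 °C, with four replicates per concentration. Solutions were made at 10^-3 or 10^-4 M in 10 mM MES, diluted serially, and adjusted to pH 6.0. Parallel controls were run. Results are % difference from control.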

[4] = test system: Lactuca sativa; experiment: Inhibition of root length of Lactuca sativa cv. Roman (lettuce) at 0.1 mM or 1 mM after 5 days relative to untreated control; format: functional; summary of the method: as §2
[5] = test system: Solanum lycopersicum; experiment: Stimulation of root length of Solanum lycopersicum cv. Tres Cantos (tomato) at 0.1 mM or 1 mM after 5 days relative to untreated control; format: functional; summary of the method: as §2
[6] = test system: Triticum aestivum; experiment: Stimulation of hypocotyl length of Triticum aestivum cv. Cortex (wheat) at 0.1 mM or 1 mM after 5 days relative to untreated control; format: functional; summary of the method: as §1
[7] = test system: Solanum lycopersicum; experiment: Stimulation of germination of Solanum lycopersicum cv. Tres Cantos (tomato) at 0.1 mM or 1 mM after 5 days relative to untreated control; format: functional; summary of the method: as §2
[8] = test system: Triticum aestivum; experiment: Stimulation of germination of Triticum aestivum cv. Cortex (wheat) at 0.1 mM or 1 mM after 5 days relative to untreated control; format: functional; summary of the method: as §1
[9] = test system: Allium cepa; experiment: Inhibition of root length of Allium cepa cv. Valenciana (onion) at 0.1 mM or 1 mM after 5 days relative to untreated control; format: functional
[10] = test system: Allium cepa; experiment: Stimulation of hypocotyl length of Allium cepa cv. Valenciana (onion) at 0.1 mM or 1 mM after 5 days relative to untreated control; format: functional
[11] = test system: Lepidium sativum; experiment: Inhibition of germination of Lepidium sativum at 0.1 mM or 1 mM after 5 days relative to untreated control; format: functional
[12] = test system: Triticum aestivum; experiment: Inhibition of root length of Triticum aestivum cv. Cortex (wheat) at 0.1 mM or 1 mM after 5 days relative to untreated control; format: functional; summary of the method: as §1
[13] = test system: Lepidium sativum; experiment: Inhibition of hypocotyl length of Lepidium sativum at 0.1 mM or 1 mM after 4 days relative to untreated control
[14] = test system: Solanum lycopersicum; experiment: Stimulation of hypocotyl length of Solanum lycopersicum cv. Tres Cantos (tomato) at 0.1 mM or 1 mM after 5 days relative to untreated control; format: functional; summary of the method: as §2
[15] = test system: Allium cepa; experiment: Stimulation of root length of Allium cepa cv. Valenciana (onion) at 0.1 mM or 1 mM after 5 days relative to untreated control; format: functional
[16] = test system: Lactuca sativa; experiment: Inhibition of germination of Lactuca sativa cv. Roman (lettuce) at 0.1 mM or 1 mM after 5 days relative to untreated control; format: functional; summary of the method: as §2
[17] = test system: Lepidium sativum; experiment: Stimulation of hypocotyl length of Lepidium sativum at 0.1 mM or 1 mM after 5 days relative to untreated control; format: functional
[18] = test system: Lactuca sativa; experiment: Stimulation of hypocotyl length of Lactuca sativa cv. Roman (lettuce) at 0.1 mM or 1 mM after 5 days relative to untreated control; format: functional; summary of the method: as §2
[19] = test system: Allium cepa; experiment: Inhibition of germination of Allium cepa cv. Valenciana (onion) at 0.1 mM or 1 mM after 5 days relative to untreated control; format: functional
[20] = test system: Lepidium sativum; experiment: Inhibition of germination of Lepidium sativum at 0.1 mM or 1 mM after 4 days relative to untreated control; design: scale not given: the % may be the effect or the level left
[21] = test system: Lactuca sativa; experiment: Stimulation of root length of Lactuca sativa cv. Roman (lettuce) at 0.1 mM or 1 mM after 5 days relative to untreated control; format: functional; summary of the method: as §2
[22] = test system: Lepidium sativum; experiment: Stimulation of root length of Lepidium sativum at 0.1 mM or 1 mM after 5 days relative to untreated control; format: functional
[23] = test system: Allium cepa; experiment: Stimulation of germination of Allium cepa cv. Valenciana (onion) at 0.1 mM or 1 mM after 5 days relative to untreated control; format: functional
[24] = test system: Allium cepa; experiment: Inhibition of hypocotyl length of Allium cepa cv. Valenciana (onion) at 0.1 mM or 1 mM after 5 days relative to untreated control; format: functional
[25] = test system: Lepidium sativum; experiment: Inhibition of root length of Lepidium sativum at 0.1 mM or 1 mM after 4 days relative to untreated control
[26] = test system: Solanum lycopersicum; experiment: Inhibition of hypocotyl length of Solanum lycopersicum cv. Tres Cantos (tomato) at 0.1 mM or 1 mM after 5 days relative to untreated control; format: functional; summary of the method: as §2
[27] = test system: Triticum aestivum; experiment: Inhibition of hypocotyl length of Triticum aestivum cv. Cortex (wheat) at 0.1 mM or 1 mM after 5 days relative to untreated control; format: functional; summary of the method: as §1
[28] = test system: Lactuca sativa; experiment: Inhibition of hypocotyl length of Lactuca sativa cv. Roman (lettuce) at 0.1 mM or 1 mM after 5 days relative to untreated control; format: functional; summary of the method: as §2
[29] = test system: Lactuca sativa; experiment: Stimulation of germination of Lactuca sativa cv. Roman (lettuce) at 0.1 mM or 1 mM after 5 days relative to untreated control; format: functional; summary of the method: as §2
[30] = test system: Solanum lycopersicum; experiment: Inhibition of germination of Solanum lycopersicum cv. Tres Cantos (tomato) at 0.1 mM or 1 mM after 5 days relative to untreated control; format: functional; summary of the method: as §2
[31] = test system: Allium cepa; experiment: Stimulation of root length of Allium cepa cv. Valenciana (onion) at 0.1 mM or 1 mM after 7 days relative to untreated control
[32] = test system: Allium cepa; experiment: Stimulation of hypocotyl length of Allium cepa cv. Valenciana (onion) at 0.1 mM or 1 mM after 7 days relative to untreated control
[33] = test system: Allium cepa; experiment: Inhibition of hypocotyl length of Allium cepa cv. Valenciana (onion) at 0.1 mM or 1 mM after 7 days relative to untreated control
[34] = test system: Allium cepa; experiment: Stimulation of germination of Allium cepa cv. Valenciana (onion) at 0.1 mM or 1 mM after 7 days relative to untreated control
[35] = test system: Lepidium sativum; experiment: Inhibition of germination of Lepidium sativum at 0.1 mM or 1 mM after 4 days relative to untreated control

SMILES | Activity [1] | inhibition (INH) [2] [%] | inhibition (INH) [4] [%] | Activity [5] | Activity [6] | Activity [7] | Activity [8] | inhibition (INH) [13] [%] | Activity [14] | inhibition (INH) [16] [%] | Activity [17] | Activity [18] [%] | Activity [21] [%] | Activity [22] | inhibition (INH) [25] [%] | inhibition (INH) [26] [%] | inhibition (INH) [27] [%] | inhibition (INH) [28] [%] | Activity [29] | inhibition [3] | further results
C=C1C(=O)C[C@H]2C(=C)CC[C@H]3C(=C)C(=O)O[C@@H]3[C@@H]12 [DEHYDROZALUZANIN C] | >40% | >40 | >40 | >40% | >40% | >40% | >40% | >40 | >40% | >40 | >40% | >40 | >40 | >40% | >40 | >40 | >40 | >40 | >40% |  | inhibition (INH) [3]: >40%; inhibition (INH) [9]: >40%; Activity [10]: >40%; inhibition (INH) [11]: >40%; inhibition (INH) [12]: >40%; Activity [15]: >40%; inhibition (INH) [19]: >40%; Activity [20]: >40%; Activity [23]: >40%; inhibition (INH) [24]: >40%; inhibition (INH) [30]: >40%
C=C1[C@@H]2[C@H]3OC(=O)[C@@H](CO)[C@@H]3CCC(=C)[C@@H]2C[C@H]1O | inactive |  | 20 | inactive | inactive | inactive | inactive | <20 | inactive | <20 | <20% | >40 | 20 | 20% | 20 |  |  | >40 | <20% | inactive | inhibition [2]: inactive; inhibition [9]: inactive; inhibition [12]: inactive; Activity [31]: inactive; inhibition [19]: inactive; Activity [32]: inactive; inhibition [33]: inactive; Activity [34]: inactive; Activity [35]: inactive; inhibition [35]: inactive; inhibition [26]: inactive; inhibition [27]: inactive; inhibition [30]: inactive
CC(=O)O[C@H]1CC(C)=C2C(=O)C=C(C)[C@@H]2[C@H]2OC(=O)[C@H](C)[C@H]21 [8ALPHA-ACETOXYACHILLIN] | inactive | 20 | <20 | inactive | <20% | inactive | 20% |  | <20% |  | inactive | <20 | <20 | inactive |  | <20 | <20 | <20 | inactive | inactive | inhibition [9]: inactive; inhibition [12]: inactive; inhibition [13]: inactive; inhibition [16]: inactive; Activity [31]: inactive; inhibition [19]: inactive; Activity [32]: inactive; inhibition [33]: inactive; Activity [34]: inactive; Activity [35]: inactive; inhibition [35]: inactive; inhibition [25]: inactive; inhibition [30]: inactive
